For one test, the system named is Burkitts lymphoma cell. The test is described as follows: Cytotoxic activity against was measured human Burkitt lymphoma cell lines. The format is functional, cell-based. An outline of the steps:
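CA46 Burkitt lymphoma cells in 5.0-mL suspension culture, counted after 24 h at 37 °C under 5% CO₂. IC₅₀ = drug concentration halving the increase in cell number. Highest concentration 100 nM. At least two independent experiments.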

The test system of test [1] is Panel colon (Carcinoma cell lines). The test is described as follows: Cytotoxic activity was measured against human colon carcinoma cell lines. Type of test: functional, cell-based. The essentials: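 HCT116 colon carcinoma monolayers in 96-well plates, 48 h at 37 °C under 5% CO₂. Cell protein measured. IC₅₀ = concentration giving 50% inhibition of the increase in cell protein.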

The test system of the next test is ptx-10/22. The test is described as follows: Relative resistance was measured against human paclitaxel-resistant cell lines. The format is functional, cell-based. The following applies: 1A9(PTX22).
Test [2] is filed under the species Bos taurus. The test is described as follows: Polymerizing activity of tubulin in glutamate against bovine brain tubulin homogenate was measured at 0.8M concentrations. Type of test: functional. An outline of the steps: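 Bovine brain tubulin, purified to electrophoretic homogeneity, in 0.8 M monosodium glutamate (from 2 M stock, pH 6.6), room temperature, no GTP. Polymer removed by centrifugation. IC₅₀ = concentration reducing supernatant protein by 50% relative to drug-free control. Maximum 40 µM. At least three independent experiments, or at least two for IC₅₀ over 40 µM.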

Test [3] relates to Panel ovarian (Carcinoma cell lines). The test is described as follows: Cytotoxic activity was measured against human Ovarian carcinoma cell lines. Type of test: functional, cell-based. The essentials:
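Ovarian carcinoma line 1A9, a subclone of A2780, grown as monolayers in 96-well plates for 96 h at 37 °C, 5% CO₂. Cell protein quantitated (Skehan method). IC₅₀ = concentration inhibiting the increase in cell protein by 50%.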

For test [4], the species on record is Bos taurus. The experiment in a line: Polymerizing activity of microtubule protein. Type of test: functional. The essentials: (§1)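 Twice-cycled microtubule protein, stored in liquid nitrogen, at 1.0 mg/mL final in 0.1 M MES, 1 mM EGTA, 0.5 mM MgCl₂, pH 6.6, 37 °C, no GTP. Compound at 2.5, 5.0 and 10 µM. Absorbance read every 10 s and initial linear slopes taken. EC0.01 = interpolated concentration giving an initial slope of 0.01 A unit/min.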

Test [5] is filed under the species Bos taurus. The test is described as follows: Polymerizing activity of tubulin in glutamate against bovine brain tubulin homogenate was measured at 0.4 M concentrations. Type of test: functional. An outline of the steps: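 Purified, electrophoretically homogeneous bovine brain tubulin assembled at room temperature without GTP or Mg²⁺ in 0.4 M monosodium glutamate (from 2 M stock, pH 6.6). Polymer pelleted by centrifugation. IC₅₀ = drug concentration lowering supernatant protein by 50% versus no-drug control. Up to 40 µM. At least three independent experiments, or at least two where IC₅₀ exceeded 40 µM.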

For test [6], the species on record is Bos taurus. The experiment in a line: Polymerizing activity of microtubule protein against the twice cycled microtubule protein. Type of test: functional. The essentials:
as §1

A value given as a limit tells only on which side of the number the result lay.

Usually IC50 stands for the midpoint of a concentration-inhibition curve. Read a low IC50 as greater potency. As for `CCOc1cccc(C(=O)O[C@H]2[C@@H]3[C@]4(OC(C)=O)CO[C@@H]4C[C@H](O)[C@@]3(C)C(=O)[C@H](OC(C)=O)C3=C(C)[C@@H](OC(=O)[C@H](O)[C@@H](NC(=O)c4ccccc4)c4ccccc4)C[C@]2(O)C3(C)C)c1`, the IC50 is 1 relative to paclitaxel in the test with Burkitts lymphoma cell; 1.6 relative to paclitaxel in test [1]; 1.2 relative to paclitaxel in the test listed under Bos taurus [2]; 1.7 relative to paclitaxel in test [3]; 1.4 relative to paclitaxel in the test listed under Bos taurus [5]. In the test on ptx-10/22, this compound registered a relative resistance of 0.37. In addition, the EC0.01 (relative to paclitaxel) in the test filed under Bos taurus [4] turned out to be 1.1.
Take `CC(=O)O[C@H]1C(=O)[C@@]2(C)[C@H]([C@H](OC(=O)c3cc(F)c(F)c(F)c3)[C@]3(O)C[C@H](OC(=O)[C@H](O)[C@@H](NC(=O)c4ccccc4)c4ccccc4)C(C)=C1C3(C)C)[C@]1(OC(C)=O)CO[C@@H]1C[C@@H]2O`: the IC50 is 1.3 relative to paclitaxel with Burkitts lymphoma cell; 3.4 relative to paclitaxel in test [1]; 4.7 relative to paclitaxel in the test filed under Bos taurus [2]; 3.2 relative to paclitaxel in test [3]; > 1.7 relative to paclitaxel in the test listed under Bos taurus [5]. In the test filed under Bos taurus [6], this compound gave an EC0.01 (relative to paclitaxel) of 1.8. This compound also showed a relative resistance with ptx-10/22 of 0.62.
